Reference: ChEMBL document CHEMBL1154321, “Benzoxazole piperidines as selective and potent somatostatin receptor subtype 5 antagonists” (Bioorg Med Chem Lett, 2009)
In brackets after ≈: the same amount, converted by molar mass.

How the values were obtained:
[1] = Volume of distribution at steady state in Wistar rat administered as single dose; type: ADME, organism-based; settings: in vivo, read-out: Vdss
[2] = biological target: Somatostatin receptor type 3 (Homo sapiens, UniProt P32745); assay: Displacement of SST14 from human recombinant SST3 receptor
In short: (§1)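 Membranes prepared by sonication from cells expressing the SST receptor subtype, incubated with radiolabeled 11-Tyr SST-14 tracer and test compound at varying concentrations; non-labeled SST-14 defined non-specific binding. Incubation stopped by glass-fiber filtration, bound radioactivity counted; IC50 for half-maximal binding inhibition estimated and Ki derived.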

[3] = sPermeability by PAMPA; type: ADME; settings: read-out: permeability
In short: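 Parallel artificial membrane permeation; Pe categorized as low (<0.1), medium (0.1–1.0) or high (>1.0).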

[4] = Solubility in phosphate buffer at pH 6.5 by lyophilization solubility assay; type: physicochemical
In short: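 Lyophilized DMSO stock solutions redissolved in 50 mM phosphate buffer, pH 6.5; solubility read spectrophotometrically.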

[5] = Oral bioavailability in Wistar rat administered as single dose; type: ADME, organism-based; settings: in vivo
[6] = biological target: hERG (KCNH2) (Homo sapiens, UniProt Q12809); assay: (§2) Inhibition of human ERG expressed in CHO cells by patch clamp technique; type: cell-based; settings: human, CHO cells expressing human ERG
[7] = Terminal half-life in Wistar rat administered as single dose; type: ADME, organism-based; settings: in vivo, read-out: beta t1/2 (converted)
[8] = biological target: Somatostatin receptor type 4 (Homo sapiens, UniProt P31391); assay: Displacement of SST14 from human recombinant SST4 receptor; in short: as §1
[9] = species: Homo sapiens; assay: Selectivity ratio of Ki for human histamine H1 receptor to Ki for human SST5 receptor
[10] = Octanol-TAPSO partition coefficient, log D at pH 7.4 by spectrophotometry; type: physicochemical; settings: octanol/TAPSO buffer
In short: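 Spectrophotometric log D in 1-octanol/50 mM TAPSO buffer, pH 7.4, containing 5% (v/v) DMSO.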

[11] = Dissociation constant, pKa by spectrophotometry; type: physicochemical
[12] = biological target: Somatostatin receptor type 2 (Homo sapiens, UniProt P30874); assay: Displacement of SST14 from human recombinant SST2 receptor; in short: as §1
[13] = Clearance in Wistar rat administered as single dose; type: ADME, organism-based; settings: in vivo
[14] = biological target: T1, Somatostatin receptor type 5 (Homo sapiens, UniProt P35346); assay: Displacement of SST14 from human recombinant SST5 receptor expressed in CHO cells by radioligand binding assay; type: cell-based; in short: as §1
[15] = biological target: Histamine H1 receptor (Homo sapiens, UniProt P35367); assay: Binding affinity to human histamine H1 receptor
[16] = biological target: 5-hydroxytryptamine receptor 2B (Homo sapiens, UniProt P41595); assay: Binding affinity to human 5HT2B receptor
[17] = biological target: Somatostatin receptor type 1 (Homo sapiens, UniProt P30872); assay: Displacement of SST14 from human recombinant SST1 receptor; in short: as §1
[18] = biological target: Voltage-gated inwardly rectifying potassium channel KCNH2 (Homo sapiens, UniProt Q12809); assay: as §2; type: cell-based
[19] = biological target: T1, Somatostatin receptor type 5; assay: Antagonist activity at human SST5 receptor expressed in CHO cells assessed as inhibition of forskolin-induced cAMP release by TR-FRET assay; type: functional, cell-based
In short: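 Transfected cells incubated with forskolin, 0.15 nM SST-14 and test compound at varying concentrations; cellular cAMP measured by FRET-based assay. IC50 taken as concentration half-maximally reversing the SST-14 effect, read from concentration-versus-cAMP curves.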

Sequence of Histamine H1 receptor (P35367 whole entry): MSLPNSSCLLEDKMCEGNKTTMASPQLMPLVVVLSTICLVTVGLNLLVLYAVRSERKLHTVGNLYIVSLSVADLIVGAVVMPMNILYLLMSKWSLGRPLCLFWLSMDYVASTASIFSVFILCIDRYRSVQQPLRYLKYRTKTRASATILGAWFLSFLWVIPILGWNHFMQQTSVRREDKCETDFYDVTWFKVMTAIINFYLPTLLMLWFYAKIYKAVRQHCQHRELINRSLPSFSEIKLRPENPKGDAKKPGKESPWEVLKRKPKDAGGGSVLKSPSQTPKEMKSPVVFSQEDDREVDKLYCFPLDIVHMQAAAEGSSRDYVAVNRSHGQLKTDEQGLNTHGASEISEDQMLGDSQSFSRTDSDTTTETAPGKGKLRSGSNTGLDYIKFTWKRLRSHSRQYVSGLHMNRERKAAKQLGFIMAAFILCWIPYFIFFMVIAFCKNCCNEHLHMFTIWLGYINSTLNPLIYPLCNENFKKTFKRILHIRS
Sequence of Somatostatin receptor type 3 (P32745 whole entry): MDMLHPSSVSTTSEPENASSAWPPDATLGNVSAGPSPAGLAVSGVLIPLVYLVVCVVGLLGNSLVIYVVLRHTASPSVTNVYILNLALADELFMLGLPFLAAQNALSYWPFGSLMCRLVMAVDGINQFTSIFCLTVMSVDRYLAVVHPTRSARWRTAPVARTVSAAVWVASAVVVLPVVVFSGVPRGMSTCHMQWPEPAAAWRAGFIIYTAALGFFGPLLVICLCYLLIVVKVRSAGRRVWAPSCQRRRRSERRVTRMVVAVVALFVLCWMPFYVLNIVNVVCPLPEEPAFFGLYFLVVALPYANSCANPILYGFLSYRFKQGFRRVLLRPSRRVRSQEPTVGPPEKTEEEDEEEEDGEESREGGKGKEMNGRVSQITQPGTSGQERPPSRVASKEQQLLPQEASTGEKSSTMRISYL
Sequence of Somatostatin receptor type 2 (P30874 whole entry): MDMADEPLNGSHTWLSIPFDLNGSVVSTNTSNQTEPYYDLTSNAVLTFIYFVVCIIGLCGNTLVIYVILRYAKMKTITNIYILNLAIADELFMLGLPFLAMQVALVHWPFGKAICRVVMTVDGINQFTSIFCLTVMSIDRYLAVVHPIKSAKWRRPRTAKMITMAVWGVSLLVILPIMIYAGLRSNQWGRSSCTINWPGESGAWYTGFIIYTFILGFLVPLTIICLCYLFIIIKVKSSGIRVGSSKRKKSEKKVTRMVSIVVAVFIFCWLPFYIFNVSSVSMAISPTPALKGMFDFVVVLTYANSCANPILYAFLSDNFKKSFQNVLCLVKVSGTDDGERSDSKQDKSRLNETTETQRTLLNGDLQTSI
Sequence of 5-hydroxytryptamine receptor 2B (P41595 whole entry): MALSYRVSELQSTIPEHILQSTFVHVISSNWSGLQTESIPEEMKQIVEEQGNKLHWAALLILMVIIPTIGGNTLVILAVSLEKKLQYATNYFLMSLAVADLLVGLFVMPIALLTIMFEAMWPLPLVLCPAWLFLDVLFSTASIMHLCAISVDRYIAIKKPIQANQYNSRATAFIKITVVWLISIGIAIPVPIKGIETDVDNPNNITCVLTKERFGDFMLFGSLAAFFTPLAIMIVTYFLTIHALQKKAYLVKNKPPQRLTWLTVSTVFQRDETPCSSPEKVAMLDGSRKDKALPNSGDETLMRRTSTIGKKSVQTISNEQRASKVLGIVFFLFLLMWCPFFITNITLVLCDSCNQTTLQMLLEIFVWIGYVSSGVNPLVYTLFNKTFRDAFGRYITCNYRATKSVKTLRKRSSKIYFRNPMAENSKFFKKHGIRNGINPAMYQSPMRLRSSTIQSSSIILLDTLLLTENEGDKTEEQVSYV
T1 sequence (P35346 whole entry): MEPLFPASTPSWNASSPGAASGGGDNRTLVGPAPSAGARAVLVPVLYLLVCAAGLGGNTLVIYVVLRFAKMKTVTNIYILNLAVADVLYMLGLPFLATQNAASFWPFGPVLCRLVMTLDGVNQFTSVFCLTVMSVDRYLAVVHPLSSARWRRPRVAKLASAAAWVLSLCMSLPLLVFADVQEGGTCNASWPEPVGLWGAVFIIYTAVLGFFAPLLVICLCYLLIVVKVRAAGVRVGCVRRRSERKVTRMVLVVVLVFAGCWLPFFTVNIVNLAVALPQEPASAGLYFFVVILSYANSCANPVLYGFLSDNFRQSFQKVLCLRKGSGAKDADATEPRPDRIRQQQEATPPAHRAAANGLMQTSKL
Sequence of Voltage-gated inwardly rectifying potassium channel KCNH2 (Q12809 whole entry): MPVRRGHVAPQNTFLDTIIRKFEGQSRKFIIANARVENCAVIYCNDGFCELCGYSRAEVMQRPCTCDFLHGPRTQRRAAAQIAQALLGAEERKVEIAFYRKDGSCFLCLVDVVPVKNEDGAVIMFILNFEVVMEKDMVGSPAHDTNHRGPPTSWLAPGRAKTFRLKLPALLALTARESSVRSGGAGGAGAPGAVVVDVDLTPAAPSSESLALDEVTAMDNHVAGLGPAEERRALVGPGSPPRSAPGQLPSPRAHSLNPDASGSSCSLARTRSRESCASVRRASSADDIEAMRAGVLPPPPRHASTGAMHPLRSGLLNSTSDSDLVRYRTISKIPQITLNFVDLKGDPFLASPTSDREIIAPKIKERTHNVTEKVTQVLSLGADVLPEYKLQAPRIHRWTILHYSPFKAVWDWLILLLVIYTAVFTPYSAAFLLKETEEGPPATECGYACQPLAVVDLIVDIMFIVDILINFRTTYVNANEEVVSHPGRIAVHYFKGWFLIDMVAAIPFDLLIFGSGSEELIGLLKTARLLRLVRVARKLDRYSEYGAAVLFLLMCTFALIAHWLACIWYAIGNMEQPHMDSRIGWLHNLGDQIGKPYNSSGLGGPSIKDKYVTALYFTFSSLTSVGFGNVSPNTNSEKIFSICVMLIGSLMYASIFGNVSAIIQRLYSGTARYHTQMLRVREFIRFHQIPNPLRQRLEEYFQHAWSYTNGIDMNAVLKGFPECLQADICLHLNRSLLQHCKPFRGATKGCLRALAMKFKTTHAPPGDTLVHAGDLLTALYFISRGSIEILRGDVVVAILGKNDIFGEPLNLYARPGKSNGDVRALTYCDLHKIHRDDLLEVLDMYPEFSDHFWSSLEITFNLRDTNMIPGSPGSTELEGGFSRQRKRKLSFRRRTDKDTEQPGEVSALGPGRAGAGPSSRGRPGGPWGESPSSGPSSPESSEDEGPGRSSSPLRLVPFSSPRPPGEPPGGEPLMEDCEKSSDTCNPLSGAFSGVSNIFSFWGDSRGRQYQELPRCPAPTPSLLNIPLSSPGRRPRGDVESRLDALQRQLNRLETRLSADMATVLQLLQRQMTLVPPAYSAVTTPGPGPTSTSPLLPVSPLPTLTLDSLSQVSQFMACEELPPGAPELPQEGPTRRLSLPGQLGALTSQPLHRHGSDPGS
Sequence of Somatostatin receptor type 4 (P31391 whole entry): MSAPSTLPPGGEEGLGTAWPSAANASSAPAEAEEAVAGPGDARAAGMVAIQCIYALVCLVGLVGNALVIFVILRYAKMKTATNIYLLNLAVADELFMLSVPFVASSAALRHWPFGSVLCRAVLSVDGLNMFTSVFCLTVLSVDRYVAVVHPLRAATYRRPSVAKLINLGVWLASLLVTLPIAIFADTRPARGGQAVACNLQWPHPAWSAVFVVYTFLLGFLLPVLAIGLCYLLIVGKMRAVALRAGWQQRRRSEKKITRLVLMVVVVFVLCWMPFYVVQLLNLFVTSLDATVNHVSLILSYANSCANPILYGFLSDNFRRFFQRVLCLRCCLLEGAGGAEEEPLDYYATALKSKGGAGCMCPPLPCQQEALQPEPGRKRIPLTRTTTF
Sequence of Somatostatin receptor type 1 (P30872 whole entry): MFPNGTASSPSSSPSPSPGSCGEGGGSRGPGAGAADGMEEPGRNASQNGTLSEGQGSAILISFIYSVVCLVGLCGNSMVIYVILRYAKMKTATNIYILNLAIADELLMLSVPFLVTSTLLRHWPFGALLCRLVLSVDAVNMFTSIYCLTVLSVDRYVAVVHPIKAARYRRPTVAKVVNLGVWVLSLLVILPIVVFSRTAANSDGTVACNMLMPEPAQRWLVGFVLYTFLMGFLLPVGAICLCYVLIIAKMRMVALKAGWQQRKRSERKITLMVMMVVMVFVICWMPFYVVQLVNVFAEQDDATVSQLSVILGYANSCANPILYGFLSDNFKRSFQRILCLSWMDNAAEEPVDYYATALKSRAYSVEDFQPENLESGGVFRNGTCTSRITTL

Row | Vd [1] [L/kg] | Ki [2] [µM] | Papp [3] [×10⁻⁶ cm/s] | solubility [4] [µg/mL] | bioavailability [5] [%] | half-life [7] [h] | Ki [8] [µM] | Ratio Ki [9] | logD [10] | pKa [11] | Ki [12] [µM] | clearance [13] [mL/min/kg] | Ki [14] [µM] | Ki [15] [µM] | Ki [16] [µM] | Ki [17] [µM] | IC50 [19] [µM] | SMILES | IC50 [6] [µM] | IC50 [18] [µM]
1 | 8.2 | > 10 | 1.64 | > 614 | 4 | 1.7 | > 10 | 1 | 1.51 | 8.05 | > 10 | 103 | 0.529 | 0.52 | – | – | – | CCOc1cc(CN2CCC(Nc3nc4cc(S(N)(=O)=O)ccc4o3)CC2)ccc1OC | 3.5 | –
2 | 4.1 | > 10 | – | – | 6 | 0.7 | > 10 | 5.2 | – | 8.3 | > 10 | 84 | – | – | 0.041 | – | – | CCOc1cc(CN2CCC(Nc3nc4ccccc4o3)CC2)ccc1OC | < 0.1 | –
3 | – | > 10 | 1.1 | > 638 | – | – | > 10 | 5.1 | 2.64 | – | > 10 | – | 0.182 | 0.923 | > 10 | 4.95 | – | CCOc1cc(CN2CCC(Nc3nc4cc(NC(=O)C5CCC5)ccc4o3)CC2)ccc1OC | – | –
4 | 3.3 | > 10 | 1.61 | 148 (≈ 324 µM) | 38 | 2.5 | > 10 | – | 2.96 | 7.72 | > 10 | 28 | 0.008 | – | – | – | – | CCOc1cc(CN2CCC(Nc3nc4cc(C(N)=O)ccc4o3)CC2)cc(OCC)c1F | – | 0.43
5 | – | – | – | 335 (≈ 684 µM) | – | – | – | 200 | 1.62 | 8.28 | – | – | – | 2.6 | – | 1.75 | – | CCOc1cc(CN2CCC(Nc3nc4cc(S(N)(=O)=O)ccc4o3)CC2)cc(OCC)c1N | – | –
6 | – | > 10 | 2.05 | 212 (≈ 469 µM) | – | – | > 10 | 18 | 3.02 | 7.76 | > 10 | – | 0.199 | 3.6 | 0.094 | – | – | CCOc1cc(CN2CCC(Nc3nc4ccccc4o3)CC2)cc(OC2CCOCC2)c1 | – | –
7 | 1.5 | > 10 | 2.89 | 6 (≈ 13.1 µM) | 39 | 2.4 | > 10 | – | 1.33 | – | > 10 | 20 | 0.018 | – | – | > 10 | 0.072 | CCOc1cc(CN2CCC(Nc3nc4ccc(C(=O)O)cc4o3)CC2)cc(OCC)c1F | – | –
8 | 1.8 | > 10 | 2.09 | 14 (≈ 29.5 µM) | 12 | 4.9 | > 10 | > 200 | 1.82 | – | > 10 | 18 | 0.003 | – | – | 4.5 | – | CCOc1cc(CN2CCC(Nc3nc4cc(C(=O)O)ccc4o3)CC2)cc(OCC)c1Cl | – | > 10
9 | 4.3 | > 10 | 3.6 | 7 (≈ 16.3 µM) | 57 | 3.1 | > 10 | – | 1.39 | – | > 10 | 27 | 0.023 | – | – | > 10 | 0.098 | CCOc1cc(CN2CCC(Nc3nc4ccc(C(=O)O)cc4o3)CC2)ccc1Cl | – | > 10
10 | – | > 10 | 0.49 | 44 (≈ 114 µM) | – | – | > 10 | 2.4 | 3.44 | 7.63 | > 10 | – | – | 0.266 | 0.074 | – | – | CCOc1cc(CN2CCC(Nc3nc4ccccc4o3)CC2)ccc1Cl | – | –
11 | – | > 10 | 2.45 | 32 (≈ 66.3 µM) | – | – | > 10 | 5.5 | 2.78 | 7.61 | > 10 | – | 0.252 | 1.37 | > 10 | – | – | CCOc1cc(CN2CCC(Nc3nc4cc(Cl)c(S(N)(=O)=O)cc4o3)CC2)ccc1F | – | –
